For assay [1], the species on record is Mus musculus. Kind of assay: Ring immobility (RI) in mice. It counts as functional. The essentials:
(§1)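 Same mice as temperature test; immediately after temperature reading, mice placed on 5.5 cm ring 16 cm high and motionless time over 5 min recorded; % immobility = time/300 s × 100. iv tail-vein dosing in ethanol:emulphor:saline 1:1:18.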

The target of assay [2] is T1, Cannabinoid receptor 1 (Mus musculus, UniProt P47746). Kind of assay: Binding affinity for Cannabinoid receptor 1 in presence of phenylmethylsulfonyl fluoride (PMSF). A digest of the protocol: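 Radioligand binding to P2 membranes (150 µg protein) in 50 mM Tris-HCl, 1 mM EDTA, 3 mM MgCl2, 5 mg/mL BSA, with amidase inhibitor PMSF 50 µM; final ethanol ≤0.4%. 1 h at 30 °C; nonspecific binding with 1 µM CP-55,940; terminated with ice-cold buffer and rapid filtration through PEI-treated filters.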

Assay [3] has as its target T1, Cannabinoid receptor 1. The assay is described as follows: Binding affinity for Cannabinoid receptor 1 in absence of phenylmethylsulfonyl fluoride (PMSF). A digest of the protocol:
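Radioligand binding to P2 membranes (150 µg protein) in 50 mM Tris-HCl, 1 mM EDTA, 3 mM MgCl2, 5 mg/mL BSA; ethanolic stocks diluted, final ethanol ≤0.4%; no PMSF. 1 h at 30 °C; nonspecific binding with 1 µM CP-55,940; stopped with ice-cold buffer and rapid filtration through PEI-treated filters.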

The species entered for assay [4] is Mus musculus. The assay is described as follows: Inhibition of spontaneous activity (SA) in mice. It is filed as functional. A digest of the protocol:
(§2)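 Measured in the same mice as tail-flick; iv tail-vein dosing in ethanol:emulphor:saline 1:1:18, 0.1 mL/10 g. Immediately after tail-flick (about 4 min post-injection) mice placed in individual photocell cages; beam interruptions over 16 beams counted for 10 min.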

For assay [5], the species on record is Mus musculus. The assay is described as follows: Antinociception as measured from the tail - flick response (TF), in mice. It counts as functional.
Assay [6] is filed under the species Mus musculus. The assay is described as follows: Hypothermia as measured from changes in rectal (RT) in mice; Inactive. It is filed as functional, organism-based. A digest of the protocol:
(§3)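 Separate group of mice; rectal temperature by thermistor probe inserted 25 mm before and 4 min after iv tail-vein injection (ethanol:emulphor:saline 1:1:18, 0.1 mL/10 g).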

Assay [7] is filed under the species Mus musculus. Kind of assay: Hypothermia as measured from changes in rectal (RT) in mice. It counts as functional. The essentials:
as §3

Assay [8] is filed under the species Mus musculus. The assay is described as follows: Antinociception as measured from the tail - flick response (TF), in mice; Inactive. It counts as functional, organism-based.
The species named for assay [9] is Mus musculus. The assay is described as follows: Inhibition of spontaneous activity (SA) in mice; Inactive. It is filed as functional, organism-based. A digest of the protocol: as §2
Assay [10] is filed under the species Mus musculus. The assay is described as follows: Ring immobility (RI) in mice; Inactive. It counts as functional, organism-based. The essentials:
as §1

Calls of active or inactive are those of the source. No cut-off for these calls is given here.

T1 sequence (P47746 whole entry): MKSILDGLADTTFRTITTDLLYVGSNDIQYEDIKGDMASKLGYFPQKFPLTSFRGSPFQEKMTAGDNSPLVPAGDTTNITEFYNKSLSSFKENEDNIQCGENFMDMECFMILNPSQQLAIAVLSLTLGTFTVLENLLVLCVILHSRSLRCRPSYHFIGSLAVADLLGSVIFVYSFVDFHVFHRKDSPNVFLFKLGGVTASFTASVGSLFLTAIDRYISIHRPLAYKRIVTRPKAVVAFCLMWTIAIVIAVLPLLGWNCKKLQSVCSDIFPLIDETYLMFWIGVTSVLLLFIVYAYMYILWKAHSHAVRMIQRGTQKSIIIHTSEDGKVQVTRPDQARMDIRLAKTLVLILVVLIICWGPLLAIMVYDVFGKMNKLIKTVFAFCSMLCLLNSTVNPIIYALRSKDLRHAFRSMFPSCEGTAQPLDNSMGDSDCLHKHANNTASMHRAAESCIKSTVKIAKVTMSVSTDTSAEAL

As a reminder, the ED50 is the dose that gives a 50% effect, or the effect in half of the subjects. As a reminder, the Ki is the equilibrium dissociation constant of an inhibitor or competing ligand from its target. For `CCCCCCCCC/C=C\C/C=C\C/C=C\C/C=C\CCCC(=O)NCCO`, the ED50 in the assay filed under Mus musculus [1] was determined as 5.13 mg/kg; in the assay listed under Mus musculus [4], 7.35 mg/kg; in the assay filed under Mus musculus [5] it was 14.4 mg/kg. Besides, the Ki on Cannabinoid receptor 1 [2] came to 25 nM; at Cannabinoid receptor 1 [3], 79 nM. Further, in the assay listed under Mus musculus [6], the ED50 result is “inactive”.
Turning to `CCCCCc1cc(O)c2c(c1)OC(C)(C)C1CCC(C)=C[C@@H]21` (single isomer, unassigned) [DRONABINOL], the ED50 in the assay listed under Mus musculus [1] was determined as 1.5 mg/kg; in the assay listed under Mus musculus [4] it was 1 mg/kg; in the assay listed under Mus musculus [5], 1.4 mg/kg; in the assay listed under Mus musculus [7], 1.4 mg/kg.
Turning to `CCCCCCCC(C)(C)/C=C\C/C=C\C/C=C\C/C=C\CCC(C)C(=O)NCCF` (centres undefined), the ED50 in the assay filed under Mus musculus [1] is 33.3 mg/kg; in the assay listed under Mus musculus [4], 20.3 mg/kg; in the assay listed under Mus musculus [5] it was 12.8 mg/kg. Also, on Cannabinoid receptor 1 [2], the Ki turned out to be 14 nM. The ED50 result in the assay filed under Mus musculus [6] is “inactive”.
With `CCCCCC(C)(C)C/C=C\C/C=C\C/C=C\C/C=C\CCC(C)C(=O)NCCF` (centres undefined), the ED50 in the assay listed under Mus musculus [1] amounted to 11.4 mg/kg; in the assay listed under Mus musculus [4], 3.14 mg/kg; in the assay filed under Mus musculus [5], 4.12 mg/kg; in the assay filed under Mus musculus [7] it was 76.2 mg/kg. In addition, the Ki on Cannabinoid receptor 1 [2] was found to be 7.7 nM.
Consider `CCCCCCC(C)(C)/C=C\C/C=C\C/C=C\C/C=C\CCC(C)C(=O)NCCF` (centres undefined), for which the 50% effective dose (ED50) turned out to be 3.11 mg/kg in the assay listed under Mus musculus [1], 3.48 mg/kg in the assay filed under Mus musculus [4], 0.86 mg/kg in the assay filed under Mus musculus [5] and 3.6 mg/kg in the assay filed under Mus musculus [7]. Besides, the inhibition constant Ki at Cannabinoid receptor 1 [2] was determined as 1 nM.
In the case of `CCCCCC(C)C/C=C\C/C=C\C/C=C\C/C=C\CCC(C)C(=O)NCCF` (centres undefined), the ED50 worked out at 2.67 mg/kg in the assay filed under Mus musculus [1], 2.09 mg/kg in the assay listed under Mus musculus [4], 4.08 mg/kg in the assay listed under Mus musculus [5] and 0.24 mg/kg in the assay filed under Mus musculus [7]. On Cannabinoid receptor 1 [2], the Ki worked out at 3.3 nM.
For `CCCCCCCC/C=C\C/C=C\C/C=C\C/C=C\CCC(C)C(=O)NCCF` (centres undefined), the ED50 in the assay listed under Mus musculus [1] came out at 6.37 mg/kg; in the assay listed under Mus musculus [4], 3.52 mg/kg; in the assay filed under Mus musculus [5] it was 15.3 mg/kg. For the same compound, on Cannabinoid receptor 1 [2], the Ki is 8.2 nM. For the same compound, the ED50 entry in the assay filed under Mus musculus [6] is “inactive”.
`CCCCCCC(C)/C=C\C/C=C\C/C=C\C/C=C\CCC(C)C(=O)NCCF` (centres undefined): the ED50 in the assay listed under Mus musculus [1] is 2.22 mg/kg; in the assay listed under Mus musculus [4], 1.15 mg/kg; in the assay filed under Mus musculus [5], 1.3 mg/kg; in the assay listed under Mus musculus [7] it was 0.08 mg/kg. In addition, the Ki at Cannabinoid receptor 1 [2] is 4.8 nM.
`CCCCCCCC/C=C\C/C=C\C/C=C\C/C=C\CCCC(=O)NCCO`: the ED50 result in the assay filed under Mus musculus [8] and in the assay listed under Mus musculus [9] was “inactive” each time. Besides, the Ki on Cannabinoid receptor 1 [2] was determined as 18 nM; on Cannabinoid receptor 1 [3] it was 156 nM.
Turning to `CCCCCCC/C=C\C/C=C\C/C=C\C/C=C\CCCC(=O)NCCO`, the ED50 entry in the assay listed under Mus musculus [8], in the assay listed under Mus musculus [10] and in the assay listed under Mus musculus [6] was “inactive” each time. The Ki on Cannabinoid receptor 1 [2] was 55 nM; at Cannabinoid receptor 1 [3], 1780 nM. Besides, it took a dose of 20.4 mg/kg to reach the 50% effect level in the assay filed under Mus musculus [4] (ED50).
As to `CCCCCCC(C)(C)/C=C\C/C=C\C/C=C\C/C=C\CCCC(=O)NCCO`, the ED50 in the assay listed under Mus musculus [1] came to 1.17 mg/kg; in the assay listed under Mus musculus [4], 2.17 mg/kg; in the assay filed under Mus musculus [5], 2.16 mg/kg; in the assay listed under Mus musculus [7], 7.49 mg/kg. Further, the Ki on Cannabinoid receptor 1 [2] was determined as 7 nM.
On to `CCCCCC(C)(C)C/C=C\C/C=C\C/C=C\C/C=C\CCCC(=O)NCCO`, for which the ED50 came to 5.05 mg/kg in the assay filed under Mus musculus [1], 3.36 mg/kg in the assay listed under Mus musculus [4], 57.3 mg/kg in the assay filed under Mus musculus [5] and 9.38 mg/kg in the assay listed under Mus musculus [7]. Besides, the values for the Ki at Cannabinoid receptor 1 [2] and on Cannabinoid receptor 1 [3] were 19 nM and 39 nM, respectively.
Regarding `CCCCC/C=C\C/C=C\C/C=C\C/C=C\CCC(C)C(=O)NCCF` (centres undefined), the ED50 in the assay listed under Mus musculus [1] is 1.6 mg/kg; in the assay filed under Mus musculus [4], 4.78 mg/kg; in the assay listed under Mus musculus [5] it was 6.99 mg/kg; in the assay listed under Mus musculus [7], 2.73 mg/kg. Further, the Ki was determined as 5.7 nM at Cannabinoid receptor 1 [2] and 15 nM on Cannabinoid receptor 1 [3].
Regarding `CCCCC/C=C\C/C=C\C/C=C\C/C=C\CCCC(=O)NCCO` [ANANDAMIDE], the ED50 in the assay listed under Mus musculus [1] was 19.1 mg/kg; in the assay filed under Mus musculus [4], 17.9 mg/kg; in the assay listed under Mus musculus [5], 6.2 mg/kg; in the assay listed under Mus musculus [7], 26.5 mg/kg.
With `CCCCCC(C)C/C=C\C/C=C\C/C=C\C/C=C\CCCC(=O)NCCO` (centres undefined), the ED50 turned out to be 5.29 mg/kg in the assay listed under Mus musculus [1], 6.22 mg/kg in the assay filed under Mus musculus [4], 5.48 mg/kg in the assay filed under Mus musculus [5] and 12.2 mg/kg in the assay filed under Mus musculus [7]. Further, the Ki on Cannabinoid receptor 1 [2] was 11 nM; at Cannabinoid receptor 1 [3] it was 51 nM.
For the compound `CCCCCC/C=C\C/C=C\C/C=C\C/C=C\CCCC(=O)NCCO`, the ED50 entry in the assay filed under Mus musculus [8], in the assay listed under Mus musculus [10], in the assay filed under Mus musculus [6] and in the assay listed under Mus musculus [9] was “inactive” each time. Moreover, the results for the Ki on Cannabinoid receptor 1 [2] and at Cannabinoid receptor 1 [3] were 24 nM and 3060 nM, respectively.
On to `CCCCC(C)(C)C/C=C\C/C=C\C/C=C\C/C=C\CCCC(=O)NCCO`, for which the ED50 entry in the assay listed under Mus musculus [8], in the assay filed under Mus musculus [10] and in the assay filed under Mus musculus [6] was “inactive” in each case. Moreover, the Ki worked out at 48 nM on Cannabinoid receptor 1 [2] and 382 nM on Cannabinoid receptor 1 [3]. The compound further showed an ED50 in the assay listed under Mus musculus [4] of 44.1 mg/kg.

These data come from ChEMBL document CHEMBL1130218, “Potent anandamide analogs: the effect of changing the length and branching of the end pentyl chain” (J Med Chem, 1997).
